# Experiments:
# HDAC1 [1] = target: T1, HDAC1 (Homo sapiens, UniProt Q13547); assay: In vitro HDACs inhibition fluorescence assay, HDAC1; format: biochemical; conditions: preincubation 15, 30, 60, 90 min
# Method in brief: (§1)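 Recombinant HDAC enzyme is preincubated with serial test-compound concentrations at 30 °C for 15, 30, 60 or 90 min. Boc-Lys(acetyl)-AMC is added for 2 h at 30 °C. The reaction is stopped with a trypsin/trichostatin A developer, and fluorescence is read after 30 min (ex 360/em 460 nm). Inhibition is taken relative to control wells, and IC50 comes from a variable-slope log(inhibitor)–normalized response fit.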
# HDAC2 [2] = target: T2, HDAC2 (Homo sapiens, UniProt Q92769); assay: In vitro HDACs inhibition fluorescence assay, HDAC2; format: biochemical; conditions: preincubation 15, 30, 60, 90 min
# T2 sequence (Q92769 whole entry): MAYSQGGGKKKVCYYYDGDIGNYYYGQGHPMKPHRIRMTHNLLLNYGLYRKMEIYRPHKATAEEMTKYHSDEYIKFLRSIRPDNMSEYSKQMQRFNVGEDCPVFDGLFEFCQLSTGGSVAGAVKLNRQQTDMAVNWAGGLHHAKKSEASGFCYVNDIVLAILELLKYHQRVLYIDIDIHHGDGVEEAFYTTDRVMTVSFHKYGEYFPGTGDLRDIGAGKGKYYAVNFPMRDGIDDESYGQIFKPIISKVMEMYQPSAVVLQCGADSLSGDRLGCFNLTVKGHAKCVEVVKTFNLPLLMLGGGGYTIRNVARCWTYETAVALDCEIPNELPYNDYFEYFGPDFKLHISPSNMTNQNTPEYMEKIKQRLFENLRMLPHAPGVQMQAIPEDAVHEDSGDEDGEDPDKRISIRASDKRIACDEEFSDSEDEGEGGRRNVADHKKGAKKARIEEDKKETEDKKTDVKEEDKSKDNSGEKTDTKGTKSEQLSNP
# Method in brief: as §1
# HDAC3 [3] = target: T3, HDAC3 (Homo sapiens, UniProt O15379); assay: In vitro HDACs inhibition fluorescence assay, HDAC3; format: biochemical; conditions: preincubation 15, 30, 60, 90 min
# T3 sequence (O15379 whole entry): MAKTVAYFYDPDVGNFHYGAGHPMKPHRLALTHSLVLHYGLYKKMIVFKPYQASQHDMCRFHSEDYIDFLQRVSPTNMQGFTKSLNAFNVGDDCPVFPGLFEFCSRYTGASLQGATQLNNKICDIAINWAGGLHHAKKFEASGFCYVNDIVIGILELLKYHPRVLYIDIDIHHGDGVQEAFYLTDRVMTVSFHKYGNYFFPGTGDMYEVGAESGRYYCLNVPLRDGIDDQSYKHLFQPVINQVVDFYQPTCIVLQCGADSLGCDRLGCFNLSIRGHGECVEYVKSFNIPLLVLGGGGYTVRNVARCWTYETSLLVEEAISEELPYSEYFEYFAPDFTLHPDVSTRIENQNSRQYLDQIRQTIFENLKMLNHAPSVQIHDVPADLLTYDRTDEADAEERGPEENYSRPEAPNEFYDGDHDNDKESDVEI
# T3 sequence (Q9Y618 395-489 partner limits assumed): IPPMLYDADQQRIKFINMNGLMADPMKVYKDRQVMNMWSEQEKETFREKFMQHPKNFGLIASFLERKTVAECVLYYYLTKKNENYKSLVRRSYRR
# HDAC1 [4] = target: T1, HDAC1; assay: Recombinant HDAC Vmax study; format: biochemical; conditions: 2 h preincubation
# HDAC2 [5] = target: T2, HDAC2; assay: Recombinant HDAC Vmax study; format: biochemical; conditions: 2 h preincubation
# Method in brief: (§2)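 Recombinant human HDAC is incubated with inhibitor dilutions in HDAC buffer for 2 h at 30 °C. Serially diluted Boc-Lys(acetyl)-AMC is then added. After 2 h, the reaction is quenched with trypsin (5 mg/mL) plus 1 μM TSA solution, and fluorescence is read at 360/460 nm. Vmax and Km come from a Michaelis–Menten fit, and Lineweaver–Burk double-reciprocal plots are derived from them.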
# HDAC3 [6] = target: T3, HDAC3; assay: Recombinant HDAC Vmax study; format: biochemical; conditions: 2 h preincubation
# Method in brief: as §2
# MV4-11 cells [7] = assay: MV4-11 EC50 analysis / cell viability; format: cell-based
# PC-3 cells [8] = assay: PC-3 EC50 analysis / cell viability; format: cell-based; conditions: 24 and 48 h
# MMP-2/MMP-9 = MMP-2/MMP-9 inhibitory activity; format: biochemical; conditions: read-out: MMP-2/MMP-9, no inhibition at concentrations up to
# Method in brief: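 Gelatinase (MMP-2/MMP-9) fluorogenic kit assay. Test compound is added as a 100 μM solution (before mixing), alongside a 40 μM reference MMP inhibitor. Enzyme diluted in activation buffer is added for 10–15 min, then substrate. The mix is incubated at 37 °C for 2 h, and fluorescence is read at ex 320/em 405 nm.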
# APN/CD13 = target: T4, APN/CD13 (Sus scrofa, UniProt P15145); assay: CD13 inhibition assay; format: biochemical, porcine
# T4 sequence (P15145 1-963): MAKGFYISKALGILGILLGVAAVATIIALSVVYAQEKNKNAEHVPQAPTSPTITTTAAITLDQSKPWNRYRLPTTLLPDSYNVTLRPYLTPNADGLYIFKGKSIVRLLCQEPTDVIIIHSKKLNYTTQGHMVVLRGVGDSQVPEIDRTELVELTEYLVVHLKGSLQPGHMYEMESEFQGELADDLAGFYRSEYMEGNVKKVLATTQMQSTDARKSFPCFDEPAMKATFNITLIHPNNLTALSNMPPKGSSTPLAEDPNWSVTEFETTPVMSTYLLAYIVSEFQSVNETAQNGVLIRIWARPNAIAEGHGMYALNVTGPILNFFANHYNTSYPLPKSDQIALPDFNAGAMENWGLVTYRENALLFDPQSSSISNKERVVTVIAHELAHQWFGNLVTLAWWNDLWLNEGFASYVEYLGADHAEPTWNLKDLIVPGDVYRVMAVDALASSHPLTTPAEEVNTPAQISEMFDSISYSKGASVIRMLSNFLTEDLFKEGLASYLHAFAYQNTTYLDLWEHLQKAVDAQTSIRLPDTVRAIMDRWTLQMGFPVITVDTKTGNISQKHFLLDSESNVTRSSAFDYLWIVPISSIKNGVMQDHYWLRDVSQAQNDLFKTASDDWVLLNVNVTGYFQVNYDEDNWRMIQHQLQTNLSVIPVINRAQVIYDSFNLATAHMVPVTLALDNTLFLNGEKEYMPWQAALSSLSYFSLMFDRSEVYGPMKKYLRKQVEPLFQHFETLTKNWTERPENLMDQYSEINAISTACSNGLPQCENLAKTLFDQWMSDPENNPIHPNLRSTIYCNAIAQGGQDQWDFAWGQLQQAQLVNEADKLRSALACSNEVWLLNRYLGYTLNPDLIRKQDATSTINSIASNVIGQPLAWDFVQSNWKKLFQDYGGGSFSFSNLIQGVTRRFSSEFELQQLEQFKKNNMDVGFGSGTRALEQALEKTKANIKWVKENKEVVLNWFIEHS
# Method in brief: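 Porcine kidney microsomal aminopeptidase (CD13) is added to test compound at various concentrations. After 5 min, L-leucine-p-nitroanilide substrate is added, and the mix is incubated at 37 °C for 30 min. Absorbance is then read at 405 nm.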
# MV4-11 cells [9] = assay: Western blot analysis in MV4-11 cells; format: cell-based; conditions: for Level of HDAC6: ≥0.5 μM 13e or 5 μM SAHA
# Method in brief: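 MV4-11 cells (1,500,000/well) are grown 12 h, then treated with test compound, mainly for 24 h (0.25–2 μM; 5 μM SAHA as reference). For p53, 0.5 μM is given for 6 or 12 h, and bortezomib is co-treated for 6 h. Cells are lysed in RIPA, sonicated, centrifuged, BCA-normalized, and run on 4–12% Bis-Tris gels. Blots are probed overnight at 4 °C with primary antibodies (1/1000), with actin as loading control (n ≥ 2).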
# PC-3 cells [10] = assay: Western blot analysis in PC-3 cells; format: cell-based; conditions: PC-3, 24 h
# Method in brief: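 PC-3 cells (300,000 per well, six-well) grown 12 h, then given test compound at 1 and 2 μM for 24 h; 5 μM reference HDAC inhibitor as positive control. RIPA lysates were sonicated, cleared at 4 °C, and BCA-normalised. Proteins were separated on 4–12% Bis-Tris gels in MES buffer. Primary antibodies were used at 1/1000 overnight at 4 °C, with actin as loading control. Representative of n ≥ 2 experiments.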
# MV4-11 cells [11] = assay: Cell cycle analysis in MV4-11 cells; format: cell-based; conditions: MV4-11, 24 h
# Method in brief: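 MV4-11 cells plated at 1,500,000 per well in six-well plates, grown 12 h, then exposed to test compound for 24 h. Cells were PBS-washed, fixed overnight at 4 °C in cold 75% ethanol, and washed twice in cold PBS. They were RNase A-treated at 37 °C for 30 min, stained with 50 μg/mL propidium iodide (30 min, 4 °C), and analysed by flow cytometry. Representative of n ≥ 2 experiments.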
# PC-3 cells [12] = assay: Cell cycle analysis in PC-3 cells; format: cell-based; conditions: PC-3, 24 h
# Method in brief: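 PC-3 cells (300,000/well) are grown 12 h, then treated with test compound at various concentrations for 24 h. Cells are harvested, PBS-washed, fixed overnight in 75% cold ethanol at 4 °C, and washed in cold PBS. They are then treated with RNase A at 37 °C for 30 min and stained with propidium iodide (50 μg/mL in PBS) for 30 min at 4 °C. DNA content is read by flow cytometry (n ≥ 2).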
# PC-3 cells [13] = assay: PC-3 cell morphology, phase-contrast light microscope; format: cell-based; conditions: 48 h
# Method in brief: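 PC-3 cells in culture flasks are exposed for 48 h to 2 or 10 μM test compound or DMSO vehicle. Cell morphology and attachment are then examined by phase-contrast light microscopy (n ≥ 2).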
# [14] = clinical use; cited from earlier work
# T1 sequence (Q13547 whole entry): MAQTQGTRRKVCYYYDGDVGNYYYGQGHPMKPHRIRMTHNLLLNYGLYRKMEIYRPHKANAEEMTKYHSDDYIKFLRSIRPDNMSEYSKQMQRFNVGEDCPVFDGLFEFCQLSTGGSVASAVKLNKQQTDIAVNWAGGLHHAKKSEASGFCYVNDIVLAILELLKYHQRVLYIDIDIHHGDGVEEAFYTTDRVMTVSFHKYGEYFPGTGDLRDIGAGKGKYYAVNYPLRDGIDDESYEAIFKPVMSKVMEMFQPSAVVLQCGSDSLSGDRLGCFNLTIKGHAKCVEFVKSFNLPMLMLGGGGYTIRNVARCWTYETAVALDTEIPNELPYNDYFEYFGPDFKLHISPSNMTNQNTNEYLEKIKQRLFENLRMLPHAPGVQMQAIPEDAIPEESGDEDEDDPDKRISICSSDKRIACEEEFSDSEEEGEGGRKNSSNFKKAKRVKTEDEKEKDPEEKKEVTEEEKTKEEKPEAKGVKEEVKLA
smiles,measurement,setting,value
"COc1ccc(C(=O)N[C@@H](Cc2c[nH]c3ccccc23)C(=O)NCc2ccc(C(=O)Nc3ccccc3N)cc2)cc1 [Compound 11a, (S)-4-((3-(1H-indol-3-yl)-2-(4-methoxybenzamido)propanamido)-methyl)-N-(2-aminophenyl)benzamide, reference compound]",Time dependence of HDAC1 inhibition,HDAC1 [1],time-dependent inhibition
same,Time dependence of HDAC2 inhibition,HDAC2 [2],time-dependent inhibition
same,Time dependence of HDAC3 inhibition,HDAC3 [3],time-dependent inhibition
same,Type of inhibition of HDAC1 (Lineweaver-Burke analysis),HDAC1 [4],competitive inhibition
same,Type of inhibition of HDAC2 (Lineweaver-Burke analysis),HDAC2 [5],mixed-type inhibition
same,Type of inhibition of HDAC3 (Lineweaver-Burke analysis),HDAC3 [6],mixed-type inhibition
"CCCNNC(=O)c1ccc(CNC(=O)[C@H](Cc2c[nH]c3ccccc23)NC(=O)c2ccc(OC)cc2)cc1 [Compound 13b, (S)-N-(3-(1H-Indol-3-yl)-1-oxo-1-((4-(2-propylhydrazine-1-carbonyl)benzyl)amino)propan-2-yl)-4-methoxybenzamide]",Time dependence of HDAC1 inhibition,HDAC1 [1],time-dependent inhibition
same,Time dependence of HDAC2 inhibition,HDAC2 [2],time-dependent inhibition
same,Time dependence of HDAC3 inhibition,HDAC3 [3],time-dependent inhibition
same,Type of inhibition of HDAC1 (Lineweaver-Burke analysis),HDAC1 [4],mixed inhibition
same,Type of inhibition of HDAC2 (Lineweaver-Burke analysis),HDAC2 [5],mixed inhibition
same,Type of inhibition of HDAC3 (Lineweaver-Burke analysis),HDAC3 [6],mixed inhibition
"CCCNNC(=O)c1ccc(NC(=O)[C@H](Cc2c[nH]c3ccccc23)NC(=O)c2ccc(OC)cc2)cc1 [Compound 13e, (S)-N-(3-(1H-Indol-3-yl)-1-oxo-1-((4-(2-propylhydrazine-1-carbonyl)phenyl)amino)propan-2-yl)-4-methoxybenzamide]",Viable MV4-11 cell population over time (resorufin fluorescence),"MV4-11 cells [7]; 10 and 2 μM, 24 and 48 h",decreased with time
same,MV4-11 cell death,MV4-11 cells [7]; 48 h treatment at high concentration,almost all MV4-11 cells were dead
same,"MV4-11 antiproliferative activity, times higher than 13b",MV4-11 cells [7]; vs 13b,4.1 times
same,Viable PC-3 cell population over time (resorufin fluorescence),PC-3 cells [8]; 2 μM,slightly increased
same,Viable PC-3 cell population over time (resorufin fluorescence),PC-3 cells [8]; 10 μM,remained unchanged
same,IC50,MMP-2/MMP-9,> 50 µM
same,IC50,APN/CD13,> 50 µM
same,Treatment time required for HDAC6 repression,MV4-11 cells [9]; MV4-11,more than 12 h
same,Time to degradation of p53,"MV4-11 cells [9]; MV4-11, 0.5 μM",≤ 6 h
same,HDAC1 level,"MV4-11 cells [9]; MV4-11, 24 h",did not induce down-regulation of class I HDAC1
same,Level of acetyl-tubulin,"MV4-11 cells [9]; MV4-11, 24 h",increased
same,Level of acetylated histone H3,"MV4-11 cells [9]; MV4-11, 24 h, 0.25-2 μM",markedly increase
same,Level of acetylated histone H4,"MV4-11 cells [9]; MV4-11, 24 h, 0.25-2 μM",markedly increase
same,Cleavage of pro-caspase3 / PARP (apoptosis),"MV4-11 cells [9]; MV4-11, 24 h, 1 and 2 μM",caused the cleavage of inactive pro-caspase3
same,Level of HDAC6,"MV4-11 cells [9]; MV4-11, 24 h",nearly absent
same,HDAC1 level,PC-3 cells [10],did not induce down-regulation of class I HDAC1
same,Cleavage of pro-caspase3 / PARP (apoptosis),PC-3 cells [10]; 1 and 2 μM,no observed cleavage of pro-caspase3 or PARP
same,HDAC6 level and acetylated tubulin level,PC-3 cells [10]; 1 and 2 μM,did not induce down-regulation of HDAC6 nor increase the level of acetylated tubulin
same,Cell cycle effect,MV4-11 cells [11],induced G1/S and sub-G1 cell cycle arrest
same,Cell cycle effect,PC-3 cells [12],triggered G2/M arrest
same,PC-3 cell morphology,PC-3 cells [13]; 2 μM,did not obviously affect cell morphology
same,PC-3 cell morphology,PC-3 cells [13]; 10 μM,cells were still alive and attached to the culture flask
"O=C(CCCCCCC(=O)Nc1ccccc1)NO [SAHA, vorinostat, reference compound]",Level of HDAC6,"MV4-11 cells [9]; MV4-11, 24 h",nearly absent
"CC(C)C[C@H](NC(=O)[C@H](Cc1ccccc1)NC(=O)c1cnccn1)B(O)O [bortezomib, reference compound]",Effect on p53 degradation upon hydrazide HDAC inhibitor treatment,"MV4-11 cells [9]; MV4-11, 6 h treatment",blocks this degradation
NNC(=O)c1ccncc1 [isoniazid],Rate of hepatotoxicity,[14],0.5–2%
same,Rate of lethal hepatotoxicity,[14],1/25000

# Source: publication PMC5908721 (Journal of medicinal chemistry, 2018)
